Measured values as given in ChEMBL document CHEMBL3045292, “Synthesis and herbicidal activity of 2-(7-fluoro-3-oxo- 3,4-dihydro-2H-benzo[b][1,4]oxazin-6-yl)isoindoline-1,3-diones” (J Agric Food Chem, 2005).

Assays:
[1] = Phytotoxicity against Zea mays (maize) assessed as growth inhibition at 30 g/ha post-emergence treatment measured after 15 days by crop-selectivity assay; assay type: organism-based; conditions: in vivo, read-out: GI
Procedure, shortened: (§1)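 Compounds were formulated as 100 g/L emulsifiable concentrates, with DMF as solvent and Tween-80 as emulsifier, then diluted in water to the required rate. They were sprayed on pot-grown plants in a greenhouse, in clay soil (pH 6.5, 1.6% organic matter, 37.3% clay, CEC 12.1 cmol/kg). Untreated and DMF-treated plants served as controls. Percent growth inhibition was scored visually 15 days after treatment.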

[2] = Phytotoxicity against Brassica rapa subsp. oleifera assessed as growth inhibition at 30 g/ha post-emergence treatment measured after 15 days by crop-selectivity assay; assay type: organism-based; conditions: in vivo, read-out: GI
[3] = Phytotoxicity against Gossypium (cotton) assessed as growth inhibition at 7.5 g/ha post-emergence treatment measured after 15 days by crop-selectivity assay; assay type: organism-based; conditions: in vivo, read-out: GI
[4] = Phytotoxicity against Triticum aestivum (wheat) assessed as growth inhibition at 150 g/ha pre-emergence treatment measured after 15 days by crop-selectivity assay; assay type: organism-based; conditions: in vivo, read-out: GI
[5] = Phytotoxicity against Oryza sativa (rice) assessed as growth inhibition at 150 g/ha pre-emergence treatment measured after 15 days by crop-selectivity assay; assay type: organism-based; conditions: in vivo, read-out: GI
[6] = Phytotoxicity against Brassica rapa subsp. oleifera assessed as growth inhibition at 150 g/ha pre-emergence treatment measured after 15 days by crop-selectivity assay; assay type: organism-based; conditions: in vivo, read-out: GI
[7] = Phytotoxicity against Glycine max (soybean) assessed as growth inhibition at 150 g/ha pre-emergence treatment measured after 15 days by crop-selectivity assay; assay type: organism-based; conditions: in vivo, read-out: GI
Gossypium [8] = experiment: Phytotoxicity against Gossypium (cotton) assessed as growth inhibition at 150 g/ha pre-emergence treatment measured after 15 days by crop-selectivity assay; assay type: organism-based; conditions: in vivo, other, 360 h
[9] = Phytotoxicity against Triticum aestivum (wheat) assessed as growth inhibition at 75 g/ha pre-emergence treatment measured after 15 days by crop-selectivity assay; assay type: organism-based; conditions: in vivo, read-out: GI; procedure, shortened: as §1
[10] = Phytotoxicity against Oryza sativa (rice) assessed as growth inhibition at 75 g/ha pre-emergence treatment measured after 15 days by crop-selectivity assay; assay type: organism-based; conditions: in vivo, read-out: GI
Gossypium [11] = experiment: Phytotoxicity against Gossypium (cotton) assessed as growth inhibition at 75 g/ha pre-emergence treatment measured after 15 days by crop-selectivity assay; assay type: organism-based; conditions: in vivo, other, 360 h
Zea mays [12] = experiment: Phytotoxicity against Zea mays (maize) assessed as growth inhibition at 30 g/ha pre-emergence treatment measured after 15 days by crop-selectivity assay; assay type: organism-based; conditions: in vivo, other, 360 h; procedure, shortened: as §1
[13] = Phytotoxicity against Oryza sativa (rice) assessed as growth inhibition at 30 g/ha pre-emergence treatment measured after 15 days by crop-selectivity assay; assay type: organism-based; conditions: in vivo, read-out: GI
Glycine max [14] = experiment: Phytotoxicity against Glycine max (soybean) assessed as growth inhibition at 30 g/ha pre-emergence treatment measured after 15 days by crop-selectivity assay; assay type: organism-based; conditions: in vivo, other, 360 h
[15] = Phytotoxicity against Brassica rapa subsp. oleifera assessed as growth inhibition at 30 g/ha pre-emergence treatment measured after 15 days by crop-selectivity assay; assay type: organism-based; conditions: in vivo, read-out: GI
Zea mays [16] = experiment: Phytotoxicity against Zea mays (maize) assessed as growth inhibition at 15 g/ha pre-emergence treatment measured after 15 days by crop-selectivity assay; assay type: organism-based; conditions: in vivo, other, 360 h; procedure, shortened: as §1
Gossypium [17] = experiment: Phytotoxicity against Gossypium (cotton) assessed as growth inhibition at 30 g/ha pre-emergence treatment measured after 15 days by crop-selectivity assay; assay type: organism-based; conditions: in vivo, other, 360 h
[18] = Phytotoxicity against Oryza sativa (rice) assessed as growth inhibition at 15 g/ha pre-emergence treatment measured after 15 days by crop-selectivity assay; assay type: organism-based; conditions: in vivo, read-out: GI
Glycine max [19] = experiment: Phytotoxicity against Glycine max (soybean) assessed as growth inhibition at 15 g/ha pre-emergence treatment measured after 15 days by crop-selectivity assay; assay type: organism-based; conditions: in vivo, other, 360 h
Gossypium [20] = experiment: Phytotoxicity against Gossypium (cotton) assessed as growth inhibition at 15 g/ha pre-emergence treatment measured after 15 days by crop-selectivity assay; assay type: organism-based; conditions: in vivo, other, 360 h
Triticum aestivum = experiment: Phytotoxicity against Triticum aestivum (wheat) assessed as growth inhibition at 7.5 g/ha pre-emergence treatment measured after 15 days by crop-selectivity assay; assay type: organism-based; conditions: in vivo, other, 360 h; procedure, shortened: as §1
[21] = Phytotoxicity against Glycine max (soybean) assessed as growth inhibition at 30 g/ha post-emergence treatment measured after 15 days by crop-selectivity assay; assay type: organism-based; conditions: in vivo, read-out: GI
[22] = Phytotoxicity against Gossypium (cotton) assessed as growth inhibition at 30 g/ha post-emergence treatment measured after 15 days by crop-selectivity assay; assay type: organism-based; conditions: in vivo, read-out: GI
[23] = Phytotoxicity against Zea mays (maize) assessed as growth inhibition at 15 g/ha post-emergence treatment measured after 15 days by crop-selectivity assay; assay type: organism-based; conditions: in vivo, read-out: GI; procedure, shortened: as §1
[24] = Phytotoxicity against Oryza sativa (rice) assessed as growth inhibition at 15 g/ha post-emergence treatment measured after 15 days by crop-selectivity assay; assay type: organism-based; conditions: in vivo, read-out: GI
[25] = Phytotoxicity against Glycine max (soybean) assessed as growth inhibition at 15 g/ha post-emergence treatment measured after 15 days by crop-selectivity assay; assay type: organism-based; conditions: in vivo, read-out: GI
[26] = test system: Brassica rapa subsp. oleifera; experiment: Phytotoxicity against Brassica rapa subsp. oleifera assessed as growth inhibition at 7.5 g/ha pre-emergence treatment measured after 15 days by crop-selectivity assay; assay type: organism-based; conditions: in vivo, other, 360 h
Glycine max [27] = experiment: Phytotoxicity against Glycine max (soybean) assessed as growth inhibition at 7.5 g/ha pre-emergence treatment measured after 15 days by crop-selectivity assay; assay type: organism-based; conditions: in vivo, other, 360 h
Gossypium [28] = experiment: Phytotoxicity against Gossypium (cotton) assessed as growth inhibition at 7.5 g/ha pre-emergence treatment measured after 15 days by crop-selectivity assay; assay type: organism-based; conditions: in vivo, other, 360 h
Abutilon theophrasti [29] = experiment: Herbicidal activity against Abutilon theophrasti (velvetleaf) assessed as weed growth inhibition at post-emergence treatment […]; assay type: functional, organism-based
Procedure, shortened: (§2)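 Pot-grown plants in the greenhouse, in clay soil (pH 6.5, 1.6% organic matter, 37.3% clay, CEC 12.1 cmol/kg). Compound was made up as a 100 g/L emulsified concentrate (DMF, Tween-80), diluted in water and sprayed at 75 g ai/ha. Pre-emergence spraying was 24 h after sowing; post-emergence at two-leaf (dicots) or one-leaf (monocots) stage. Untreated and DMF controls. Percent growth inhibition scored visually 15 days post-treatment.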

Setaria viridis [30] = experiment: Herbicidal activity against Setaria viridis (green foxtail) assessed as weed growth inhibition at 75 g/ha post-emergence treatment […]; assay type: functional; conditions: read-out: GI; procedure, shortened: as §2
Echinochloa crus-galli [31] = experiment: Herbicidal activity against Echinochloa crus-galli (barnyard grass) (barnyard grass) assessed as weed growth inhibition at 75 g/ha post-emergence treatment […]; assay type: functional; conditions: read-out: GI; procedure, shortened: as §2
Digitaria sanguinalis = experiment: Herbicidal activity against crabgrass Digitaria sanguinalis(hairy crabgrass) assessed as weed growth inhibition at 75 g/ha post-emergence treatment […]; assay type: functional; conditions: read-out: GI; procedure, shortened: as §2
Amaranthus blitum [32] = experiment: Herbicidal activity against Amaranthus blitum assessed as weed growth inhibition at 75 g/ha post-emergence treatment […]; assay type: functional; conditions: read-out: GI; procedure, shortened: as §2
Chenopodium album = experiment: Herbicidal activity against fat hen Chenopodium album assessed as weed growth inhibition at 75 g/ha post-emergence treatment […]; assay type: functional; conditions: read-out: GI; procedure, shortened: as §2
Abutilon theophrasti [33] = experiment: Herbicidal activity against Abutilon theophrasti (velvetleaf) assessed as weed growth inhibition at 75 g/ha post-emergence treatment […]; assay type: functional; conditions: read-out: GI; procedure, shortened: as §2
Setaria viridis [34] = experiment: Herbicidal activity against Setaria viridis (green foxtail) assessed as weed growth inhibition at 75 g/ha pre-emergence treatment […]; assay type: functional; conditions: read-out: GI; procedure, shortened: as §2
Echinochloa crus-galli [35] = experiment: Herbicidal activity against Echinochloa crus-galli (barnyard grass) (barnyard grass) assessed as weed growth inhibition at 75 g/ha pre-emergence treatment […]; assay type: functional; conditions: read-out: GI; procedure, shortened: as §2
Amaranthus blitum [36] = experiment: Herbicidal activity against Amaranthus blitum assessed as weed growth inhibition at 75 g/ha pre-emergence treatment […]; assay type: functional; conditions: read-out: GI; procedure, shortened: as §2

`C#CCN1C(=O)COc2cc(F)c(N3C(=O)c4ccc(F)cc4C3=O)cc21` gave an inhibition at 360 h [1] greater than 10%, an inhibition at 360 h [2] greater than 10% and an inhibition at 360 h [3] greater than 10%. The inhibition at 360 h [4] was greater than 10%, the inhibition at 360 h [5] was greater than 10% and the inhibition at 360 h [6] was greater than 10%. For the same compound, the inhibition at 360 h [7] was greater than 10%, the “growth inhibition (GI)” value (Gossypium [8]) was “Non-toxic” and the inhibition at 360 h [9] was greater than 10%. The inhibition at 360 h [10] was greater than 10%, the “growth inhibition (GI)” value (Gossypium [11]) was “Non-toxic” and the “growth inhibition (GI)” value (Zea mays [12]) was “Non-toxic”. The inhibition at 360 h [13] was greater than 10%, the “growth inhibition (GI)” value (Glycine max [14]) was “Non-toxic” and the inhibition at 360 h [15] was greater than 10%. The “growth inhibition (GI)” value (Zea mays [16]) was “Non-toxic”, the “growth inhibition (GI)” value (Gossypium [17]) was “Non-toxic” and the inhibition at 360 h [18] was 1%. The “growth inhibition (GI)” value (Glycine max [19]) was “Non-toxic”, the “growth inhibition (GI)” value (Gossypium [20]) was “Non-toxic” and the “growth inhibition (GI)” value (Triticum aestivum) was “Non-toxic”. For the same compound, the inhibition at 360 h [21] was greater than 10%, the inhibition at 360 h [22] was greater than 10% and the inhibition at 360 h [23] was 1%. The inhibition at 360 h [24] was greater than 10%, the inhibition at 360 h [25] was greater than 10% and the “growth inhibition (GI)” value [26] was “Non-toxic”. The “growth inhibition (GI)” value (Glycine max [27]) was “Non-toxic”, the “growth inhibition (GI)” value (Gossypium [28]) was “Non-toxic” and the IC50 (Abutilon theophrasti [29]) was 3.6 g/ha. The inhibition of growth at 75 g/ha (Setaria viridis [30]) was greater than 80%, the inhibition of growth at 75 g/ha (Echinochloa crus-galli [31]) was greater than 80% and the inhibition of growth at 75 g/ha (Digitaria sanguinalis) was greater than 80%. It also gave an inhibition of growth at 75 g/ha (Amaranthus blitum [32]) greater than 80%, an inhibition of growth at 75 g/ha (Chenopodium album) greater than 80% and an inhibition of growth at 75 g/ha (Abutilon theophrasti [33]) greater than 80%. For the same compound, the inhibition of growth at 75 g/ha (Setaria viridis [34]) was greater than 80%, the inhibition of growth at 75 g/ha (Echinochloa crus-galli [35]) was greater than 80% and the inhibition of growth at 75 g/ha (Amaranthus blitum [36]) was greater than 80%.

`C#CCN1C(=O)COc2cc(F)c(N3C(=O)C4=C(CCCC4)C3=O)cc21` [FLUMIOXAZIN] showed an inhibition at 360 h [1] greater than 10%, an inhibition at 360 h [2] greater than 10% and an inhibition at 360 h [3] greater than 10%. For the same compound, the inhibition at 360 h [4] was greater than 10%, the inhibition at 360 h [5] was greater than 10% and the inhibition at 360 h [6] was greater than 10%. The inhibition at 360 h [7] was greater than 10%, the “growth inhibition (GI)” value (Gossypium [8]) was “Non-toxic” and the inhibition at 360 h [9] was greater than 10%. The inhibition at 360 h [10] was greater than 10%, the “growth inhibition (GI)” value (Gossypium [11]) was “Non-toxic” and the “growth inhibition (GI)” value (Zea mays [12]) was “Non-toxic”. For the same compound, the inhibition at 360 h [13] was greater than 10%, the “growth inhibition (GI)” value (Glycine max [14]) was “Non-toxic” and the inhibition at 360 h [15] was greater than 10%. For the same compound, the “growth inhibition (GI)” value (Zea mays [16]) was “Non-toxic”, the “growth inhibition (GI)” value (Gossypium [17]) was “Non-toxic” and the inhibition at 360 h [18] was greater than 10%. The “growth inhibition (GI)” value (Glycine max [19]) was “Non-toxic”, the “growth inhibition (GI)” value (Gossypium [20]) was “Non-toxic” and the “growth inhibition (GI)” value (Triticum aestivum) was “Non-toxic”. It also gave an inhibition at 360 h [21] greater than 10%, an inhibition at 360 h [22] greater than 10% and an inhibition at 360 h [23] greater than 10%. For the same compound, the inhibition at 360 h [24] was greater than 10%, the inhibition at 360 h [25] was greater than 10% and the “growth inhibition (GI)” value [26] was “Non-toxic”. The “growth inhibition (GI)” value (Glycine max [27]) was “Non-toxic”, the “growth inhibition (GI)” value (Gossypium [28]) was “Non-toxic” and the IC50 (Abutilon theophrasti [29]) was 1 g/ha. The inhibition of growth at 75 g/ha (Setaria viridis [30]) was greater than 80%, the inhibition of growth at 75 g/ha (Echinochloa crus-galli [31]) was greater than 80% and the inhibition of growth at 75 g/ha (Digitaria sanguinalis) was greater than 80%. The inhibition of growth at 75 g/ha (Amaranthus blitum [32]) was greater than 80%, the inhibition of growth at 75 g/ha (Chenopodium album) was greater than 80% and the inhibition of growth at 75 g/ha (Abutilon theophrasti [33]) was greater than 80%. For the same compound, the inhibition of growth at 75 g/ha (Setaria viridis [34]) was greater than 80%, the inhibition of growth at 75 g/ha (Echinochloa crus-galli [35]) was greater than 80% and the inhibition of growth at 75 g/ha (Amaranthus blitum [36]) was greater than 80%.
